The values that follow come from PMC12709667 (Journal of Clinical Pharmacology, 2025).

Data set [1] deals with fatty liver disease. To be noted: cited from earlier work.
Data set [2] is described as follows: In vitro blood/plasma partitioning. Format: in vitro ADME. To be noted: rat, whole blood. The gist of the method:
(§1)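 Test compound was added to rat, monkey or human whole blood and incubated, then centrifuged to obtain plasma. The plasma concentration was measured by LC-MS. It was compared with the concentration in directly spiked plasma of the same species.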

The target of data set [3] is T1, BCRP (Homo sapiens, UniProt Q9UNQ0).
T1 sequence (Q9UNQ0 1-655): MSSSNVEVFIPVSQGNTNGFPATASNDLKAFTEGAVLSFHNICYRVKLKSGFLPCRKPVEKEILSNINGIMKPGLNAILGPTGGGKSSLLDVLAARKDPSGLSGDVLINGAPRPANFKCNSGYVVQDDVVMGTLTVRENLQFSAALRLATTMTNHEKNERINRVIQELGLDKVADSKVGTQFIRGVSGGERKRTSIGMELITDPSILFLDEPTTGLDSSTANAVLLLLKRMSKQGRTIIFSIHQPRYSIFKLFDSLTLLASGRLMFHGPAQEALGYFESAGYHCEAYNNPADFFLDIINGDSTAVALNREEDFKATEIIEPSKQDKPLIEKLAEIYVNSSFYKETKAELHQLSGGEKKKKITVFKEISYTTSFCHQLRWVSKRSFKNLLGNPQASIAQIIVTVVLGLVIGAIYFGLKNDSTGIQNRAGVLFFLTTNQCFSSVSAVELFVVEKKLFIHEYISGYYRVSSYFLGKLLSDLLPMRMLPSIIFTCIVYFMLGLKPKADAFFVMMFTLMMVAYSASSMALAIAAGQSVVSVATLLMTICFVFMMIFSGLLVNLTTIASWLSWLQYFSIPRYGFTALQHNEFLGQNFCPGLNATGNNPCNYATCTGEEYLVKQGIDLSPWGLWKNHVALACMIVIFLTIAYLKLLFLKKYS
As to the kind of experiment: DDI perpetrator study: rosuvastatin probe. Format: in vivo. To be noted: miricorilant 400 mg once daily as perpetrator.

The nature of data set [4]: In vitro blood/plasma partitioning. Format: in vitro ADME. The following applies: human, whole blood. The gist of the method:
as §1

The target of data set [5] is T2, UGT1A3 (Homo sapiens, UniProt P35503).
T2 sequence (P35503 29-534): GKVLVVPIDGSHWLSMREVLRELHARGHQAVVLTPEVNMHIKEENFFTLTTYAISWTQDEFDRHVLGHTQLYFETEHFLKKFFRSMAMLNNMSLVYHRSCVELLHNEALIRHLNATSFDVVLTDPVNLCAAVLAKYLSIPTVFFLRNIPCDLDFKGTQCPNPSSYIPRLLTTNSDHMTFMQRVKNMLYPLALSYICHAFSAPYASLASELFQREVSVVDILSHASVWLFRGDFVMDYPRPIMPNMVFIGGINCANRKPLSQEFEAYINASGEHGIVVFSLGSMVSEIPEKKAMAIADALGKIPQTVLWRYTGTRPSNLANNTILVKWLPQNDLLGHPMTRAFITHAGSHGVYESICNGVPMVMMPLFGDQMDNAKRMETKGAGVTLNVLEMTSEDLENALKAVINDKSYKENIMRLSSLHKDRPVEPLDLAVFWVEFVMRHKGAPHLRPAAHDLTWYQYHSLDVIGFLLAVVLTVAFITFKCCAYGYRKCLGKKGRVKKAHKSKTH
As to the kind of experiment: Phase 2 enzyme inhibition. Format: in vitro ADME.

Data set [6] is described as follows: DDI perpetrator study. Format: in vivo. To be noted: human, plasma, oral, 400 mg.
The target of data set [7] is T3, UGT1A1 (Homo sapiens, UniProt P22309).
T3 sequence (P22309 26-533): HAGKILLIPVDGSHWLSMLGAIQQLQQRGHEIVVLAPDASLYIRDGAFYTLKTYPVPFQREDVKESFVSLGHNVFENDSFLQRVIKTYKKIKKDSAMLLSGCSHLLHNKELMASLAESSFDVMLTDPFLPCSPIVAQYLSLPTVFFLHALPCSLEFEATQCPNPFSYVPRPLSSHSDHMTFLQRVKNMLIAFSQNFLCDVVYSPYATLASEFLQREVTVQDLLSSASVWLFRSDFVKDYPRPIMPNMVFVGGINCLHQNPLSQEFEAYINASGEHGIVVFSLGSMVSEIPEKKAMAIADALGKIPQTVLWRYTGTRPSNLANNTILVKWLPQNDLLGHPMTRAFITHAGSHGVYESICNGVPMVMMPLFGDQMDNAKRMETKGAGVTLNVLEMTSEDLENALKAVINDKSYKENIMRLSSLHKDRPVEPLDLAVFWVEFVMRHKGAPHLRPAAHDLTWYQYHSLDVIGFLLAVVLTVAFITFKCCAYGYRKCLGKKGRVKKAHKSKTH
As to the kind of experiment: Phase 2 enzyme inhibition. Format: in vitro ADME.

The target in data set [8] is CYP2C19 (Homo sapiens, UniProt P33261). Kind of data set: Cytochrome P450 inhibition. Format: in vitro ADME.
Sequence of CYP2C19 (P33261 whole entry): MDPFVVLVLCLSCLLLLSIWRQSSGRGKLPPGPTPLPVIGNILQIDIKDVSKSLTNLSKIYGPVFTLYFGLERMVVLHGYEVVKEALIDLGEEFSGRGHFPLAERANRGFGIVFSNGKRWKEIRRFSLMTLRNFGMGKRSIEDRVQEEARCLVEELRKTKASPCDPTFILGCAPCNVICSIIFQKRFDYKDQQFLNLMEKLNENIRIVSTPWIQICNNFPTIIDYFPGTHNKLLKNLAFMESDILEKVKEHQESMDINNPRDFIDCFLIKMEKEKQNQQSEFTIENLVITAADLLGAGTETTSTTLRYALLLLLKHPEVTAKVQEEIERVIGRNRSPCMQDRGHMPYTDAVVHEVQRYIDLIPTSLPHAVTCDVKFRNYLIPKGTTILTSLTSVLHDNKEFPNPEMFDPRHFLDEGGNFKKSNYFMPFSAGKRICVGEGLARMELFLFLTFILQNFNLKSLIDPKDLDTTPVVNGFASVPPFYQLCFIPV
The target in data set [9] is T4, CYP2C8 (Homo sapiens, UniProt P10632).
T4 sequence (P10632 1-490): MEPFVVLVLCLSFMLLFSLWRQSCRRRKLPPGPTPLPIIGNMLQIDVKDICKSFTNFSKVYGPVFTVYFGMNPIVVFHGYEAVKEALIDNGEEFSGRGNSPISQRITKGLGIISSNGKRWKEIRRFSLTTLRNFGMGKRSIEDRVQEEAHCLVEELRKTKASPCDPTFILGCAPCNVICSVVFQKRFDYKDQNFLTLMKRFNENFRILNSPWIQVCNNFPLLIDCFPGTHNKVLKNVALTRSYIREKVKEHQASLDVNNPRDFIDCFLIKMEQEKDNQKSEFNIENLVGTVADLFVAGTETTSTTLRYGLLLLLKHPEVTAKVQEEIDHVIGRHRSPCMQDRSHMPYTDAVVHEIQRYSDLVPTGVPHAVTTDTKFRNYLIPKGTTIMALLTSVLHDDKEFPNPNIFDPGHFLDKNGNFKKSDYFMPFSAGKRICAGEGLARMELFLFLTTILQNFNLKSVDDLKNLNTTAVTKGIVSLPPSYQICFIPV
Kind of data set: Cytochrome P450 inhibition. Format: in vitro ADME.

One may read the AUC as concentration integrated over time. Read a high AUC as high exposure. What is called Cmax is the maximum level reached in the sampled fluid or tissue. The term Tmax denotes the time at which the peak concentration occurs. As a reminder, the half-life is how long it takes for the measured level to halve. Read a low half-life as rapid decline. By IC50 is commonly meant the point on the concentration scale where inhibition reaches its midpoint. A higher IC50 goes with a need for much substance. `O=c1[nH]c(=O)c(Cc2cccc(C(F)(F)F)c2)c([C@H]2CC[C@H](c3ccccc3)CC2)[nH]1` [miricorilant]: the “efficacy in mouse models of fatty liver disease” value in data set [1] was “shown efficacy”. The blood plasma ratio in [2] worked out at 0.84. In addition, the “clinical inhibition of BCRP” value in [3] is “moderate inhibitor”. Besides, the blood plasma ratio in [4] is 1.14. In [5], the “inhibition of UGT1A3” value is listed as “did not inhibit”. Further, in data set [6], the AUC stood at 11400 ng·h/mL, the Cmax at 10 study day worked out at 895 ng/mL, the Tmax at 10 study day stood at 4 h and the half-life at 10 study day is 12.2 h. For the same molecule, the IC50 in data set [7] was 1.4 µM. Besides, the “inhibition of CYP2C19” value in data set [8] is reported as “No inhibition”. In data set [9], the 50% inhibitory concentration (IC50) amounted to 7.5 µM and the “time dependence of CYP2C8 inhibition” value is given as “not time dependent”.
